# Results from different studies.
# Compare with care: the assays were run in different laboratories.
# Target: Serine/threonine-protein kinase PAK 6 (PAK6, Homo sapiens, UniProt Q9NQU5)
Structure (SMILES),effect on,mode,technique,tested at,quantity,value
O=c1[nH]c2ccccc2n1C1CCN(Cc2ccc(-c3[nH]c4cc5ncnc5cc4nc3-c3ccccc3)cc2)CC1,cell-free assay,,,0.5 µM,remaining signal,109%
Cn1cc(-c2cccc(N3CCc4c(sc5c4CC(C)(C)C5)C3=O)c2CO)cc(Nc2ccncn2)c1=O,enzyme activity,inhibitor,,1 µM,inhibition,-7%
COc1cc(Nc2ncc(F)c(Nc3ccc4c(n3)NC(=O)C(C)(C)O4)n2)cc(OC)c1OC,binding,,competition with immobilised ligand,10 µM,inhibition,96%
Nc1ncc(-c2nc(N3CCOCC3)nc(N3CCOCC3)n2)c(C(F)F)n1,binding,,competition with immobilised ligand,10 µM,remaining binding,79%
COc1ncccc1-c1cnn2ccc(N3CCN(C(=O)OC(C)C)CC3)nc12,binding,,competition with immobilised ligand,1 µM,remaining binding,97%
Cc1nn(C)cc1-c1nc2c(N3CCN(Cc4ccc(Cl)cc4)CC3)c(Cl)cnc2[nH]1,binding,,competition with immobilised ligand,1 µM,remaining binding,100%
Cn1cncc1[C@](O)(COc1ccc(C#N)cc1-c1ccc(OC(F)(F)F)cc1)c1ccc(C#N)cc1,cell-free assay,,competition with immobilised ligand,1 µM,remaining binding,98%
Cn1cc(-c2cc(F)cc(N3CCn4c(cc5c4CCCC5)C3=O)c2CO)cc(Nc2ccc(N3CCN(C4COC4)CC3)cn2)c1=O,enzyme activity,inhibitor,,0.1 µM,inhibition,22%
